Assay results reported in ChEMBL document CHEMBL4184338, “In Vitro and In Vivo Demonstration of Human-Ovarian-Cancer Necrosis through a Water-Soluble and Near-Infrared-Absorbing Chlorin” (J Med Chem, 2018).
In brackets after ≈: the same amount, converted by molar mass. Activity calls are given as the source filed them. No cut-off for these calls is given here.

Key:
[1] = Solubility in 25% aqueous ethanolic medium at 25 degC after 24 hrs by UV-VIS spectrometric method; assay type: physicochemical
[2] = system: SK-OV-3; test: Antitumor activity against human SKOV3 cells xenografted in FoxN1 nude mouse assessed as decrease in tumor volume at 20 mg/kg, iv measured up to day 14 in presence of 100 J/cm'2 light; assay type: functional, organism-based
Method in brief: (§1)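 3-4 million SKOV-3 cells injected subcutaneously into the flank of 6-8 week old FoxN1 nude mice (20-25 g). At tumour volumes of about 100-150 mm3, randomised into four groups of six: untreated, light only, compound only, and compound plus light. Compound given iv at 20 mg/Kg in physiological saline. Irradiation 24 h later at 100 J/cm2, 100 mW/cm2, 600-750 nm source, under ip ketamine (60 mg/Kg)/xylazine (8 mg/Kg). Tumour volume by calipers, V=LW2/2, followed over two weeks. Tissues processed for H&E histology.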

[3] = Photostability of compound; assay type: physicochemical
[4] = system: SK-OV-3; test: Cell cycle arrest in human SKOV3 cells assessed as accumulation at sub-G1 phase at 20 uM after 12 hrs in absence of light by propidium iodide staining-based flow cytometric method (reference value: 2.2%); conditions: sk-ov-3, 12 h
[5] = system: SK-OV-3; test: Phototoxicity against human SKOV3 cells assessed as decrease in cell viability after 24 hrs in presence of 200 J/cm'2 light by MTT assay; assay type: functional, cell-based
Method in brief: (§2)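 Cell lines given varied compound concentrations, then irradiated (600-750 nm source, 200 J/cm2 at 50 mW/cm2) or kept dark. Viability by MTT at 24 h after treatment; IC50 from the dose-response. Three independent experiments averaged.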

[6] = system: IMR-32; test: Phototoxicity against human IMR32 cells assessed as decrease in cell viability after 24 hrs in presence of 200 J/cm'2 light by MTT assay; assay type: functional, cell-based; conditions: IMR-32, light or radiation study; method in brief: as §2
[7] = organism: Homo sapiens; test: Binding affinity to F-actin in human SKOV3 cells at 20 uM after 1 hr in presence of 200 J/cm'2 light by TRITC labeled phalloidin/DAPI staining-based confocal microscopic method
[8] = system: SK-OV-3; test: Cell cycle arrest in human SKOV3 cells assessed as accumulation at sub-G1 phase at 20 uM after 24 hrs in presence of 200 J/cm'2 light by propidium iodide staining-based flow cytometric method (reference value: 7%); assay type: functional
[9] = system: SK-OV-3; test: Induction of reactive oxygen species formation in human SKOV3 cells at 20 uM in presence of 200 J/cm'2 light by CM-H2DCFDA probe-based flow cytometric method (reference value: <1%); assay type: functional
[10] = system: Mus musculus; test: Toxicity in FoxN1 nude mouse xenografted with human SKOV3 cells assessed as effect on kidney morphology at 20 mg/kg, iv measured on day 14 in presence of 100 J/cm'2 light by hematoxylin-and-eosin staining-based assay; assay type: organism-based; conditions: in vivo; method in brief: as §1
[11] = Dark toxicity in human SKOV3 cells assessed as alteration in cell morphology by phase-contrast microscopic method; assay type: cell-based; conditions: sk-ov-3
Method in brief: (§3)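 SKOV-3 cells given compound, kept dark or irradiated (200 J/cm2, 50 mW/cm2). Morphology examined by phase-contrast microscopy (100X).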

[12] = system: SK-OV-3; test: Disruption of mitochondrial membrane potential in human SKOV3 cells at 20 uM in presence of 200 J/cm'2 light by MitoTracker Red probe/Hoechst 33342 staining-based confocal microscopic method; assay type: functional, cell-based
Method in brief: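 Control SKOV-3 cells and cells after photodynamic treatment (20 μM compound, 600-720 nm, 200 J/cm2) loaded with 200 nM MitoTracker Red CMXRos, 30 min at 37 °C. Formaldehyde-fixed, nuclear counterstain, confocal microscopy.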

[13] = Drug uptake in human SKOV3 cells at 20 uM after 1 hr in presence of 200 J/cm'2 light by Hoechst 33342 staining-based confocal microscopic method; assay type: ADME, cell-based; conditions: sk-ov-3, 1 h
Method in brief: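 SKOV-3 cells on chambered glass slides incubated with 20 μM compound for 1 h. Rinsed with PBS, stained with Hoechst 33342 (1 μg/mL), imaged by confocal microscopy.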

[14] = system: SK-OV-3; test: Induction of reactive oxygen species formation in human SKOV3 cells at 20 uM in absence of light by CM-H2DCFDA probe-based confocal microscopic method; assay type: cell-based; conditions: sk-ov-3, 20 µM
[15] = system: SK-OV-3; test: Induction of necrosis in human SKOV3 cells at 20 uM in presence of 200 J/cm'2 light by propidium iodide staining-based flow cytometric method (reference value: 7.45%); assay type: functional
Method in brief: (§4)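 Unfixed SKOV-3 cells given 20 μM compound, with or without light (600-720 nm, 200 J/cm2). Harvested, PBS-washed, stained with propidium iodide (10 μg/mL) for 20 min. PI-positive membrane-damaged fraction measured by flow cytometry.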

[16] = system: Mus musculus; test: Toxicity in FoxN1 nude mouse xenografted with human SKOV3 cells assessed as effect on heart morphology at 20 mg/kg, iv measured on day 14 in presence of 100 J/cm'2 light by hematoxylin-and-eosin staining-based assay; assay type: organism-based; conditions: in vivo; method in brief: as §1
[17] = Induction of singlet oxygen generation in methanol at 3 uM in presence of light by DPBF-based chemical trapping method; assay type: functional
[18] = system: Mus musculus; test: Toxicity in FoxN1 nude mouse xenografted with human SKOV3 cells assessed as effect on spleen morphology at 20 mg/kg, iv measured on day 14 in presence of 100 J/cm'2 light by hematoxylin-and-eosin staining-based assay; assay type: organism-based; conditions: in vivo; method in brief: as §1
[19] = Drug uptake in stromal cells of FoxN1 nude mouse xenografted with human SKOV3 cells at 20 mg/kg administered intratumorally measured at 12 hrs by fluorescence microscopic method; assay type: ADME, organism-based; conditions: in vivo, other
Method in brief: (§5)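 Compound injected intratumorally into SKOV-3 xenograft-bearing nude mice. Tumours biopsied 12 h after administration, then sectioned. Sections DAPI-counterstained and examined for red compound fluorescence by fluorescence microscopy.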

[20] = system: Mus musculus; test: Toxicity in FoxN1 nude mouse xenografted with human SKOV3 cells assessed as effect on skin around peritumoral area at 20 mg/kg, iv measured up to day 14 in presence of 100 J/cm'2 light; assay type: organism-based; conditions: in vivo; method in brief: as §1
[21] = system: Mus musculus; test: Toxicity in FoxN1 nude mouse xenografted with human SKOV3 cells assessed as effect on lung morphology at 20 mg/kg, iv measured on day 14 in presence of 100 J/cm'2 light by hematoxylin-and-eosin staining-based assay; assay type: organism-based; conditions: in vivo; method in brief: as §1
[22] = Drug uptake in neoplastic tumor of FoxN1 nude mouse xenografted with human SKOV3 cells at 20 mg/kg administered intratumorally measured at 12 hrs by fluorescence microscopic method; assay type: ADME, organism-based, Neoplasm; conditions: in vivo, other; method in brief: as §5
[23] = system: SK-OV-3; test: Induction of necrosis in human SKOV3 cells at 20 uM in absence of light by propidium iodide staining-based flow cytometric method (reference value: 7.03%); assay type: cell-based; conditions: sk-ov-3, 20 µM; method in brief: as §4
[24] = system: SK-OV-3; test: Cell cycle arrest in human SKOV3 cells assessed as accumulation at sub-G1 phase at 20 uM after 12 hrs in presence of 200 J/cm'2 light by propidium iodide staining-based flow cytometric method (reference value: 7%); assay type: functional
[25] = system: Mus musculus; test: Toxicity in FoxN1 nude mouse xenografted with human SKOV3 cells assessed as effect on liver morphology at 20 mg/kg, iv measured on day 14 in presence of 100 J/cm'2 light by hematoxylin-and-eosin staining-based assay; assay type: organism-based; conditions: in vivo; method in brief: as §1
[26] = Drug uptake in mitochondria of human SKOV3 cells at 20 uM after 1 hr in presence of 200 J/cm'2 light by MitoTracker Red probe/Hoechst 33342 staining-based confocal microscopic method; assay type: ADME; conditions: sk-ov-3, 1 h
[27] = system: SK-OV-3; test: Induction of reactive oxygen species formation in human SKOV3 cells at 20 uM in presence of 200 J/cm'2 light by CM-H2DCFDA probe-based confocal microscopic method; assay type: functional, cell-based
[28] = system: MDA-MB-231; test: Phototoxicity against human MDA-MB-231 cells assessed as decrease in cell viability after 24 hrs in presence of 200 J/cm'2 light by MTT assay; assay type: functional, cell-based; conditions: MDA-MB-231, light or radiation study; method in brief: as §2
[29] = system: SK-OV-3; test: Phototoxicity in human SKOV3 cells assessed as alteration in cell morphology in presence of 200 J/cm'2 light by phase-contrast microscopic method; assay type: functional, cell-based; method in brief: as §3
[30] = Drug uptake in fibrous tissue cells of FoxN1 nude mouse xenografted with human SKOV3 cells at 20 mg/kg administered intratumorally measured at 12 hrs by fluorescence microscopic method; assay type: ADME, organism-based; conditions: in vivo, other; method in brief: as §5
[31] = organism: Homo sapiens; test: Disruption of F-actin organization in human SKOV3 cells at 20 uM in presence of 200 J/cm'2 light by TRITC labeled phalloidin/DAPI staining-based confocal microscopic method; assay type: cell-based
Method in brief: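 SKOV-3 cells on coverslips: untreated, 20 μM compound in the dark, or 20 μM compound plus irradiation (600-720 nm, 200 J/cm2). Fixed in 4% paraformaldehyde/PBS, permeabilised with 0.1% Triton X-100, stained with TRITC-phalloidin (1:50, 1 h). DAPI counterstain, confocal imaging.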

[32] = system: MCF7; test: Phototoxicity against human MCF7 cells assessed as decrease in cell viability after 24 hrs in presence of 200 J/cm'2 light by MTT assay; assay type: functional, cell-based; conditions: MCF7, light or radiation study; method in brief: as §2
[33] = system: SK-OV-3; test: Antitumor activity against human SKOV3 cells xenografted in FoxN1 nude mouse assessed as disappearance of scar at site of tumor at 20 mg/kg, iv measured up to day 14 in presence of 100 J/cm'2 light; assay type: functional, organism-based; method in brief: as §1
[34] = system: SK-OV-3; test: Antitumor activity against human SKOV3 cells xenografted in FoxN1 nude mouse assessed as elimination of neoplastic cells in tumor at 20 mg/kg, iv measured on day 14 in presence of 100 J/cm'2 light by hematoxylin-and-eosin staining-based assay; assay type: functional, organism-based; method in brief: as §1

Compound: Oc1cccc(-c2c3nc(c(-c4cccc(O)c4)c4ccc([nH]4)c(-c4cccc(O)c4)c4nc(c(-c5cccc(O)c5)c5ccc2[nH]5)CC4)C=C3)c1 [TEMOPORFIN]
- solubility at 24 h [1]: 600 µM (≈ 408 µg/mL)

Compound: Oc1ccc(-c2c3nc(c(-c4ccc(O)c(O)c4)c4ccc([nH]4)c(-c4ccc(O)c(O)c4)c4nc(c(-c5ccc(O)c(O)c5)c5ccc2[nH]5)CC4)C=C3)cc1O
- Activity [2]: Active
- Stability [3]: Stable
- Activity [4]: 1%
- Activity [5]: Dose-dependent effect
- IC50 ([5]; SK-OV-3, light or radiation study): 11.2 µM
- IC50 [6]: 3.5 µM
- Activity [7]: Active
- Activity [8]: 76.7%
- Activity [9]: 73%
- Activity [10]: Non-Toxic
- Activity [11]: Non-Toxic
- Activity [12]: Active
- Drug uptake [13]: Active
- Activity [14]: Non-Toxic
- Activity [15]: 79.48%
- Activity [16]: Non-Toxic
- Activity [17]: 80%
- Activity [18]: Non-Toxic
- Drug uptake [19]: Not Active
- Activity [20]: Non-Toxic
- Activity [21]: Non-Toxic
- Drug uptake [22]: Active
- solubility at 24 h [1]: 3640 µM (≈ 2710 µg/mL)
- Activity [23]: 8.98%
- Activity [24]: 59.6%
- Activity [25]: Non-Toxic
- Drug uptake [26]: Active
- Activity [27]: Active
- IC50 [28]: 6.1 µM
- Activity [29]: Active
- Drug uptake [30]: Not Active
- Activity [31]: Active
- IC50 [32]: 4.4 µM
- Activity [33]: Active
- Activity [34]: Active
